# High-throughput results (PubChem BioAssay)
# Most compounds without a hit are left out; they make up all but 1.7% or so of the library.
# IMP-1 inh = IMP-1 metallo-beta-lactamase inhibitors, primary screen, biochemical, epi-absorbance readout, Pseudomonas aeruginosa enzyme | 290,000 compounds, 0.45% hits | purified IMP-1, nitrocefin hydrolysis, epi-absorbance fluorescence | metallo-beta-lactamase IMP-1 (Pseudomonas aeruginosa) | inhibition, % at 5.6 µM;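 active = inhibition above the mean plus 3 SD of all compounds in the same screening run, cut at about 4.5% in these data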;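 note: 0% = IMP-1 with DMSO and 100% = DMSO wells lacking enzyme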
#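 System: purified IMP-1 / Input: IMP-1 dispensed at 0.2 nM / Medium: 50 mM HEPES pH 7.1, 50 µM ZnSO4, 0.05% Brij 35 / Timing: 15 min enzyme–compound preincubation, then 25 min nitrocefin reaction, 25 °C / Technique: plate fluorescence quenching by hydrolysis product, ex 480/em 530 nm / Repeats: singlicate testing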
# procasp7 counter = procaspase-7 activators, primary screen, counter-screen for procaspase-3 activator project, biochemical, absorbance, HTS, human. Caspase-7 (Homo sapiens), P55210. recombinant procaspase-7, Ac-DEVD-pNA absorbance 405 nm; D23A/D198A/D206A triple mutant, cannot self-cleave; scale: DMSO 0, 5 µM enzyme 100. activation, % at 8.5 µM. 330,000 compounds, 0.093% hits. AID 463210, 2010;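 active = percent activation above the screen-wide mean plus 3 SD, cut at about 25% in these data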
#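 Assay system: Uncleavable procaspase-7 mutant enzyme | Input: 2 µM procaspase-7 mutant as dispensed | Timing: 1 h compound preincubation, 2 h substrate cleavage, 25 °C | Repeats: One well per compound | Control set: DMSO wells as 0%, DMSO with 5 µM added PC-7 as 100% | Technique: Epi-absorbance of released pNA at 405 nm, two timepoints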
# proCasp3 act = activators of human procaspase-3 D3A mutant, primary screen, biochemical, absorbance, PC-3 D3A mutant, single concentration | Caspase-3 (Homo sapiens), P42574 | activation, % at 8.5 µM | 330,000 compounds, 0.11% hits | recombinant procaspase-3 D3A, Ac-DEVD-pNA absorbance 405 nm;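 active = activation above the mean of all tested compounds plus 3 SD, cut at about 21% in these data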;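 note: 0% = DMSO alone and 100% = DMSO wells spiked with extra 5 µM PC-3 D3A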
#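 material = Procaspase-3 D3A mutant | probe or stimulus = Ac-DEVD-pNA | compound = single dose, 8.5 µM nominal compound, 0.8% DMSO | timing = 1 h preincubation, 2 h reaction | measured by = 405 nm absorbance of p-nitroaniline, reads at 0 and 120 min | benchmarks = DMSO-only low control, 5 µM PC-3 D3A high control | repeats = singlicate, each compound tested once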
# VIM-2 inh = VIM-2 metallo-beta-lactamase inhibitors, primary screen, biochemical, epi-absorbance readout, Pseudomonas aeruginosa enzyme. purified VIM-2, nitrocefin hydrolysis, epi-absorbance fluorescence. inhibition, % at 5.6 µM. 290,000 compounds, 0.89% hits. AID 1527, 2009;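 active = inhibition above the mean of all tested compounds plus 3 SD, cutoff set per screening run, cut at about 7.5% in these data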;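 note: red hydrolysis product quenches plate fluorescence so inhibitors raise well fluorescence; 0% = enzyme with DMSO and 100% = DMSO without enzyme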
# PolyA inhibitor = polyadenylation inhibitors in yeast reporter cells, primary screen, luminescence, S. cerevisiae. S. cerevisiae SKY197-pL101 polyadenylation reporter, beta-gal luminescence; efflux-impaired pdr1/pdr3 knockout yeast; score 100 = 6 SD above DMSO. activity score, % at 12 µM. 300,000 compounds, 0.02% hits. AID 1875, 2009;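 active = lowest replicate activity score at least 50, where 100 means six control SD above control mean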;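 note: yeast exposed to compound for 9 h at 30 °C; higher score means more reporter readthrough which indicates perturbed polyadenylation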
# Neddylation inh = inhibitors of cullin neddylation, primary screen, biochemical, TR-FRET, uHTS, NAE and Ubc12. calls only at 25 µM. 360,000 compounds, 0.58% hits. NEDD8-conjugating enzyme Ubc12 (Homo sapiens) + NEDD8-activating enzyme E1 regulatory …. AID 651699, 2012; in the data active = inhibition above about 36%
# Target sequence (P61081 whole entry, looked up): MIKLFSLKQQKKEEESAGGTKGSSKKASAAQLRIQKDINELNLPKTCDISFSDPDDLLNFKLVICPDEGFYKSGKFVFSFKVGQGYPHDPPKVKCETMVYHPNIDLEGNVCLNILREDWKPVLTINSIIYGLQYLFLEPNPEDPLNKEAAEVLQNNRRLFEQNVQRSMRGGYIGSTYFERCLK
# Target sequence (Q13564 whole entry, looked up): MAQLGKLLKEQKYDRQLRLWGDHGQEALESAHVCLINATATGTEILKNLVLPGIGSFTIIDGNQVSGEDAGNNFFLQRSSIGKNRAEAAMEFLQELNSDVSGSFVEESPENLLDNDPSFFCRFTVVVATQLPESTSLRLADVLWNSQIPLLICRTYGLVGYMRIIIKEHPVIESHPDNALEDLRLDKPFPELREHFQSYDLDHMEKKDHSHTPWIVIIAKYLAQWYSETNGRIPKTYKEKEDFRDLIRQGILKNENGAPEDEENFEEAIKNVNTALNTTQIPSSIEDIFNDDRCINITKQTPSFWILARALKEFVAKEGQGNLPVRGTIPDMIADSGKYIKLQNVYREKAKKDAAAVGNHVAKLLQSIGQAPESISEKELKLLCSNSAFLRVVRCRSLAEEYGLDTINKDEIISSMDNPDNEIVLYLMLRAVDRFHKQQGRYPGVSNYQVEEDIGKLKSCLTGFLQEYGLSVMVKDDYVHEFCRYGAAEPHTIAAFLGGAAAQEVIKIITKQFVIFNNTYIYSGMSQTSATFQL
# Neddyl conf = blockade of NEDD8 conjugation to cullin – biochemical, TR-FRET, single concentration, confirmation | shares compounds with Neddylation inh | TR-FRET cullin neddylation biochemical assay | calls only at 25 µM | 1,800 compounds, 13% hits | AID 652217, 2013; in the data active = inhibition above about 40%;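 note: neddylation substrate is the cullin 1 ring ligase complex with SKP2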
# The depositor's hits bear a star; i = inactive; ? = inconclusive; / = not tested or not shown; + = active, no number.
SMILES,IMP-1 inh,procasp7 counter,proCasp3 act,VIM-2 inh,PolyA inhibitor,Neddylation inh,Neddyl conf
Cc1ncc(CC(=O)n2cc(C(=O)c3cc(F)ccc3O)cn2)s1,0.2,7.6,-4.7,-2.6,17.1,+,i
CC(c1ccccc1)C1CC(=O)N(c2cc(Cl)ccn2)C1=O (stereo unspecified),14.7*,-3.4,-2.1,-0.2,6.9,i,/
COc1cc(/C=C(\CC(=O)O)c2nc3ccccc3s2)ccc1OCC(=O)Nc1ccccc1F,/,/,/,/,/,+,i
COc1cccc(/C=N/NC(=O)C(=O)NCc2ccco2)c1OC,-3.1,-5.9,-0.6,-3.4,7.7,i,/
O=C(Cc1ccc(-c2ccccc2)cc1)Nc1ncccc1O,32.8*,-6.1,4.0,-4.7,3.1,i,/
CN(C)c1ccc(/C=N/NC(=O)CNC(=O)c2ccco2)cc1,-2.9,5.2,-1.3,-1.6,11.8,+,+
COC(=O)C1=C(C)NC(=O)NC1c1ccc(OC)c(OC)c1 (stereo unspecified),/,/,/,/,/,i,/
COc1cccc(N=c2oc3cc(O)ccc3cc2C(=O)NCC2CCCO2)c1 (stereo unspecified),-0.4,-18.2,-24.1,2.1,-6.7,+,i
CCOC(=O)c1cnc2ccc(C)cc2c1NCCN1CCOCC1,-0.5,7.1,-0.5,3.6,-3.7,i,/
O=C(NCCc1cccs1)c1ccc(Cl)cc1,-4.8,3.5,2.1,-2.9,-10.0,i,/
Cn1c2ccccc2c2cc(/C=N/NC(=O)c3cc(O)cc(O)c3)ccc21,-1.7,-1.7,11.7,0.1,8.3,/,/
COCCNC(=O)c1cc2c(=O)n3cccc(C)c3nc2n1C,/,1.0,1.0,/,-4.1,/,/
COc1cc(-c2cc(C(=O)OCC(=O)NC3CC3)c3ccccc3n2)cc(OC)c1OC,/,-3.3,2.6,/,/,i,/
CN1CCN(C(=O)c2ccc3c(Cl)c4c(nc3c2)CCCC4)CC1,0.8,0.9,-1.6,10.8*,6.6,i,/
Cn1c(SCc2c(Cl)cccc2Cl)nnc1-c1ccc2nonc2c1,-3.9,3.8,-8.6,-1.6,8.5,i,/
COc1cc2oc(=O)cc(CN3CCCCC3)c2cc1Cl,/,/,/,/,/,+,i
CCOC(=O)C1=C(C)N(C)C(=O)NC1c1ccccc1OC (stereo unspecified),-3.3,5.5,7.0,-1.1,5.8,i,/
CN(c1ccccc1)S(=O)(=O)c1cccc(NC(=O)C2=NN(c3ccccc3)C(=O)CC2)c1,/,4.7,9.5,/,/,+,i
O=C(O)CSc1ncnc2c1sc1nc(-c3ccccc3)c3c(c12)CCC3,9.4*,0.8,3.9,-1.8,5.5,i,/
CCC(C(=O)NCCCN1CCN(C)CC1)n1nc(C)c2sc3ccccc3c2c1=O (stereo unspecified),-3.4,-7.8,8.7,0.2,-7.4,i,/
O=C(NC12CC3CC(CC(C3)C1)C2)c1ccccc1,-4.9,12.4,-1.0,1.4,1.8,i,/
COC(=O)/C=c1/s/c(=C(\C#N)C(=O)NCc2ccco2)n(-c2ccccc2)c1=O,3.6,-15.2,-11.2,-2.0,4.8,i,/
O=C1CCC([N+](=O)[O-])C(c2cc3c(cc2Br)OCO3)N1 (stereo unspecified),-1.7,-3.8,-3.3,-0.9,3.5,i,/
CCOc1ccc(C2/C(=C(\O)c3cccc(OC)c3)C(=O)C(=O)N2c2cc(C)on2)cc1OC (stereo unspecified),0.9,-12.0,-2.7,5.0,2.6,i,/
CCOC(=O)C1=C(C)NC(C)=C(C(=O)OCC)C1C,-3.7,-8.1,4.1,-1.6,-3.6,+,/
SMILES,IMP-1 inh,procasp7 counter,proCasp3 act,VIM-2 inh,PolyA inhibitor,Neddylation inh,Neddyl conf
COc1ccc(-c2cc(C(=O)OCC(=O)N3CCCCC3)c3ccccc3n2)cc1OC,/,6.8,3.4,/,/,+,i
COc1ccc(-c2cc(NCc3ccccn3)n3ncnc3n2)cc1,-2.1,4.2,-1.0,1.9,-3.6,+,i
CCOC(=O)c1cnc2c(C)c(C)ccc2c1NCCN1CCOCC1,-2.5,/,/,8.6*,8.1,i,/
COc1cc(OC)cc(C(=O)NCCNC(=O)c2ccccn2)c1,-2.0,3.4,2.5,-3.0,-2.2,i,/
Cc1nc2ccc(Cc3ccc4nc(C)[nH]c4c3)cc2[nH]1,-2.0,1.6,-5.5,-3.2,-4.4,i,/
CCOC(=O)c1cnc2ccc(Br)cc2c1NCCCN1CCOCC1,-4.4,8.2,-2.0,3.5,-15.2,i,/
C=CCn1cc(-c2cccc(Cl)c2)cc(C#N)c1=O,-1.6,-3.0,7.2,-1.1,-13.8,+,i
Cc1[nH]c(C)c2c(=O)n(-c3ccccc3)ncc12,-4.2,-5.5,5.8,-3.4,15.2,i,/
Cc1ccc(-c2c(C#N)c(N)nc3c2CCCC3)o1,-5.0,6.8,1.5,7.7,-22.1,+,i
O=[n+]1cc(-c2cc3ccccc3o2)n([O-])c2c1CCCC2,/,1.0,-4.8,/,1.4,+,i
CCCCCCN(C(=O)CCCCCN1C(=O)NC(c2ccc(-c3ccccc3)cc2)C(C(=O)OCc2ccccc2)=C1C)C(C(=O)NCCCC)c1ccc(O)cc1 (stereo unspecified),1.1,/,/,-0.4,/,/,/
Cc1cc(-n2cccn2)ccc1CN1CCN(CC(C)C)C(CCO)C1 (stereo unspecified),-3.0,-2.8,0.4,-3.2,?,i,/
Fc1ccc(Oc2cc(N3CCOCC3)nc(-c3ccccc3)n2)c(F)c1,-1.9,7.2,-4.8,-2.0,-3.6,i,/
COCCNC(=O)/C(C#N)=C/c1c(N2CCN(c3ccccc3)CC2)nc2c(C)cccn2c1=O,-2.5,-1.4,-1.4,0.5,4.0,+,i
Cc1ccc(Cl)cc1Nc1nc(-c2sc(NC(=O)C(C)(C)C)nc2C)cs1,18.1*,-2.9,-1.7,-0.4,-6.8,i,/
COc1ccc(/C=C/C(=O)Nc2ccccc2)cc1OC,-1.0,4.7,3.9,-0.5,5.0,i,/
CC1=C(C#N)C(c2ccc(O)cc2)C2=C(CCCC2=O)N1 (stereo unspecified),-3.5,1.5,6.8,3.1,-2.2,+,i
COc1ccc(CN(C)C(=O)Cn2cnc3c(SC)nc(N)nc32)cc1OC,/,-0.1,0.4,/,/,i,/
